The source made the active and inactive calls. No cut-off for these calls is given here.

Holding throughout (assay type): functional, organism-based
In assay [1] the test system is Leishmania donovani. The assay can be described thus: Antileishmanial activity of compound against leishmania donovani was determined in luciferase assay; Not active.
The subject of assay [2] is Leishmania donovani. The assay can be described thus: Antileishmanial activity of compound against leishmania donovani was determined in luciferase assay. The method in brief: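 Transgenic Leishmania donovani promastigotes expressing firefly luciferase, 2×10^6 cell/mL, exposed to compound dilutions in 96-well plates at 26°C for 72 h; growth read by luciferase luminescence (Steady Glo). At least six concentrations, each in duplicate; mean values used for growth inhibition curves and IC50. Pentamidine and amphotericin B as standards.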

Assay [3] relates to Plasmodium falciparum. The assay can be described thus: In vitro antimalarial activity against chloroquine-resistant Plasmodium falciparum W2 Indochina. The method, boiled down:
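Asynchronous P. falciparum cultures (2% hematocrit, 2% parasitemia) given compound dilutions in DMSO or RPMI-1640, incubated 48 h at 37°C under 90% N2/5% CO2/5% O2 in humidified chamber. Growth read as parasite lactate dehydrogenase activity with Malstat reagent. At least six concentrations, each in duplicate; medium and RBC controls on each plate.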

For assay [4], the system named is Plasmodium falciparum. Briefly: In vitro antimalarial activity against chloroquine-sensitive Plasmodium falciparum D6 Sierra Leone.

With `C[C@@H]1CC[C@H]2[C@@H](C)C(=O)O[C@@H]3OC(C)(C)OO[C@@]32C1`, the NA entry in the assay on Leishmania donovani [1] is “inactive”.

In the case of `C[C@@H]1CC[C@H]2[C@@H](C)C(=O)O[C@@H]3O[C@@]4(C)CC[C@@H]1[C@]32O4`, the NA result in the assay with Leishmania donovani [1] was “inactive”.

Consider `CC1(C)OO[C@]23CCCC[C@H]2[C@@H](CC(=O)O)C(=O)O[C@@H]3O1`, for which the NA result in the assay with Leishmania donovani [1] was “inactive”.

Broadly, the IC50 is the concentration needed to halve the response being measured. Take `C[C@@H]1CC[C@H]2[C@H](CCCc3ccccc3)C(=O)O[C@@H]3O[C@@]4(C)CCC1[C@]32OO4` (stereo partly drawn): the figures for the IC50 with Leishmania donovani [2], in the assay with Plasmodium falciparum [3] and in the assay with Plasmodium falciparum [4] were 45300 nM, 3.4 nM and 10.4 nM, respectively.

As for `C[C@@H]1CC[C@H]2[C@@H](CCC#N)C(=O)O[C@@H]3O[C@@]4(C)CCC1[C@]32OO4` (stereo partly drawn), the IC50 amounted to 38900 nM in the assay with Leishmania donovani [2], 14.9 nM with Plasmodium falciparum [3] and 14.9 nM with Plasmodium falciparum [4].

For `C[C@@H]1CC[C@H]2[C@@H](CCCc3ccc(N(C)C)cc3)CO[C@@H]3O[C@@]4(C)CC[C@@H]1[C@]32OO4`, the IC50 in the assay with Leishmania donovani [2] stood at 36000 nM; in the assay on Plasmodium falciparum [3], 14.3 nM; in the assay with Plasmodium falciparum [4] it was 16.5 nM.

Regarding `C[C@@H]1CC[C@H]2[C@@H](CCCc3ccc(O)cc3)C(=O)O[C@@H]3O[C@@]4(C)CC[C@@H]1[C@]32OO4`, the IC50 with Leishmania donovani [2] worked out at 44700 nM; in the assay on Plasmodium falciparum [3], 4.7 nM; with Plasmodium falciparum [4], 7.9 nM.

With `C[C@@H]1CC[C@H]2[C@@H](CCCc3cc(C(F)(F)F)cc(C(F)(F)F)c3)C(=O)O[C@@H]3O[C@@]4(C)CC[C@@H]1[C@]32O4`, the NA result in the assay with Leishmania donovani [1] was “inactive”.

In the case of `C[C@@H]1CC[C@H]2[C@@H](CCCc3cccc(Cl)c3)CO[C@@H]3O[C@@]4(C)CC[C@@H]1[C@]32O4`, the NA entry with Leishmania donovani [1] was “inactive”.

For `C[C@@H]1CC[C@H]2[C@@H](CCCc3ccc(S(C)(=O)=O)cc3)C(=O)O[C@@H]3O[C@@]4(C)CC[C@@H]1[C@]32O4`, the NA entry with Leishmania donovani [1] is “inactive”.

Consider `CSc1ccc(CCC[C@H]2C(=O)O[C@@H]3O[C@@]4(C)CCC5[C@H](C)CC[C@@H]2[C@]53OO4)cc1` (stereo partly drawn), for which the results for the IC50 in the assay with Leishmania donovani [2], in the assay on Plasmodium falciparum [3] and in the assay with Plasmodium falciparum [4] were 1400 nM, 50.8 nM and 43.9 nM, respectively.

Regarding `C[C@@H]1CC[C@H]2[C@@H](CCCc3ccc(N(C)C)cc3)C(=O)O[C@@H]3O[C@@]4(C)CCC1[C@]32OO4` (stereo partly drawn), the values for the half-inhibitory concentration (IC50) in the assay with Leishmania donovani [2], in the assay on Plasmodium falciparum [3] and in the assay on Plasmodium falciparum [4] were 1900 nM, 11.3 nM and 27.8 nM, respectively.

In the case of `C[C@@H]1CC[C@H]2[C@@H](CCCc3ccc(C(F)(F)F)cc3)CO[C@@H]3O[C@@]4(C)CC[C@@H]1[C@]32O4`, in the assay on Leishmania donovani [1], the NA result is “inactive”.

For `C[C@@H]1CC[C@H]2[C@@H](CCCc3cc(C(F)(F)F)cc(C(F)(F)F)c3)C(=O)O[C@@H]3O[C@@]4(C)CC[C@@H]1[C@]32OO4`, the IC50 came to 14400 nM in the assay with Leishmania donovani [2], 16 nM in the assay with Plasmodium falciparum [3] and 18.8 nM with Plasmodium falciparum [4].

With `C[C@@H]1CC[C@H]2[C@@H](CCCc3ccc(S(C)(=O)=O)cc3)C(=O)O[C@@H]3O[C@@]4(C)CCC1[C@]32OO4` (stereo partly drawn), the figures for the 50% inhibitory concentration (IC50) in the assay on Leishmania donovani [2], in the assay on Plasmodium falciparum [3] and in the assay with Plasmodium falciparum [4] were 53800 nM, 20 nM and 30.1 nM, respectively.

On to `C[C@@H]1CC[C@H]2[C@H](CCCc3cc(C(F)(F)F)cc(C(F)(F)F)c3)C(=O)O[C@@H]3O[C@@]4(C)CC[C@@H]1[C@]32OO4`, for which, in the assay on Leishmania donovani [1], the NA result is “inactive”. Besides, the values for the concentration for half-maximal inhibition (IC50) with Plasmodium falciparum [3] and with Plasmodium falciparum [4] were 8.2 nM and 12.6 nM, respectively.

`C[C@@H]1CC[C@H]2[C@@H](CCCc3ccccc3)C(=O)O[C@@H]3O[C@@]4(C)CCC1[C@]32OO4` (stereo partly drawn): the results for the IC50 in the assay on Leishmania donovani [2], in the assay on Plasmodium falciparum [3] and in the assay on Plasmodium falciparum [4] were 11600 nM, 1.3 nM and 4.7 nM, respectively.

`C[C@@H]1CC[C@H]2[C@@H](CCCc3cc(C(F)(F)F)cc(C(F)(F)F)c3)C(O)O[C@@H]3O[C@@]4(C)CC[C@@H]1[C@]32OO4` (stereo partly drawn): the NA result in the assay with Leishmania donovani [1] is “inactive”.

Values taken from ChEMBL document CHEMBL1145996 (J Med Chem, 2003).
